Assay results published in ChEMBL document CHEMBL2062497, “Syntheses and in vitro evaluation of decalinvesamicol analogues as potential imaging probes for vesicular acetylcholine transporter (VAChT)” (Bioorg Med Chem, 2012).

Columns and labels:
[1] = molecular target: T1, Vesicular acetylcholine transporter (Rattus norvegicus, UniProt Q62666); test: Displacement of (-)-[3H]vesamicol from VAChT in Sprague-Dawley rat cerebral membrane after 60 mins by liquid scintillation counting in presence of DTG
T1 sequence (Q62666 whole entry): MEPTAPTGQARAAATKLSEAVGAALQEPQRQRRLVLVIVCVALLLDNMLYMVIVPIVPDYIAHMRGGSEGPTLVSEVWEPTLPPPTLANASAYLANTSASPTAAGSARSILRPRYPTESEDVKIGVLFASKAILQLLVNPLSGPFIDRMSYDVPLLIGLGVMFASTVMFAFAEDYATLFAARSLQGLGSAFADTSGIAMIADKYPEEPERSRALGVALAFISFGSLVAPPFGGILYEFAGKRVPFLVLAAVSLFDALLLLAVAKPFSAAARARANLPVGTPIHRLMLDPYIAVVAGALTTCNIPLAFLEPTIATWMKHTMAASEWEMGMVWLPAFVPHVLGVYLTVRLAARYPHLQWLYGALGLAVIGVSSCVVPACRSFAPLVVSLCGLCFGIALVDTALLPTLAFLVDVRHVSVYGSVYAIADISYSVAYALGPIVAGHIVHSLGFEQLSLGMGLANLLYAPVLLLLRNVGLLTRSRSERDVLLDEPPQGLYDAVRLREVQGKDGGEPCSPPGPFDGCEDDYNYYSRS

[2] = molecular target: Sigma non-opioid intracellular receptor 1 (Rattus norvegicus, UniProt Q9R0C9); test: Displacement of (+)-[3H]pentazocine from sigma1 receptor in Sprague-Dawley rat cerebral membrane after 90 mins by liquid scintillation counting
Sequence of Sigma non-opioid intracellular receptor 1 (Q9R0C9 whole entry): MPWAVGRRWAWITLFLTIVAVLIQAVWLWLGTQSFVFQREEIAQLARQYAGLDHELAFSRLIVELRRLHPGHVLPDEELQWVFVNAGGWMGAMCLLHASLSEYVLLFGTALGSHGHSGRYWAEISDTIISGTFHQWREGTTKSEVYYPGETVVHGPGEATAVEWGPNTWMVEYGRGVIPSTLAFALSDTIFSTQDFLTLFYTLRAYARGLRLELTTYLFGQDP

[3] = Displacement of [3H]DTG from sigma2 receptor in Sprague-Dawley rat liver membrane after 90 mins by liquid scintillation counting in presence of pentazocine; assay type: cell membranes
Outline: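 Sigma-2 assay: rat liver membranes (male Sprague-Dawley) with [3H]DTG (Kd 22.3 nM) plus pentazocine to mask sigma-1. Displacers at 1.0×10^-10–10^-5 M in 50 mM Tris-HCl pH 7.8, quadruplicate. Incubated 37 °C for 90 min, then filtered and scintillation counted. Three independent experiments; Ki via IC50/(1 + C/Kd).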

[4] = molecular target: T1, Vesicular acetylcholine transporter; test: Displacement of [125I]O-iodo-trans-decalinvesamicol from VAChT in Sprague-Dawley rat cerebral membrane after 1 hr by gamma counting
Outline: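 Male Sprague-Dawley cerebral membranes were incubated with 5 nM radioiodinated tracer and each ligand at 10^-10–10^-5 M in 50 mM Tris-HCl pH 7.8, quadruplicate. Nonspecific binding was taken with excess unlabelled ligand. Incubation was 37 °C for 1 h, then ice quench, PEI-soaked filter harvest and gamma counting.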

[5] = molecular target: T1, Vesicular acetylcholine transporter; test: Binding affinity to VAChT in rat cerebral membrane; assay type: cell membranes
[6] = n-octanol-water partition coefficient, log P at 0.51 MBq after 5 mins by gamma counting; assay type: physicochemical
Outline: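 Tracer (0.51 MBq) partitioned between n-octanol and 0.1 M phosphate buffer pH 7.4 (n = 4). Vortexed 5 min at room temperature, then centrifuged 10 min at 2000g. Four samples per layer were gamma counted. logP = log10(octanol/aqueous radioactivity). Three independent experiments.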

[7] = molecular target: T1, Vesicular acetylcholine transporter; test: Binding affinity to VAChT in Sprague-Dawley rat cerebral membrane after 1 hr by gamma counting in presence of haloperidol
Outline: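 Saturation binding of [¹²⁵I]-labelled radioligand (0.1–10 nM) to cerebral membranes from male 8-week Sprague-Dawley rats (sucrose homogenate, differential centrifugation), with 100 nM haloperidol masking σ receptors. Incubated in 50 mM Tris–HCl pH 7.8 for 1 h at 37 °C, in quadruplicate. Filtered and washed, then gamma counted. Specific binding is total minus nonspecific; Kd and Bmax come from the saturation curve and Scatchard plot.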

Brain = test: Drug uptake in Sprague-Dawley rat brain at 185 kBq, iv at 10 mins by gamma counting; assay type: ADME, organism-based; conditions: in vivo
Outline: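 Male Sprague-Dawley rats (8 weeks, 250–300 g, n = 4) got radioiodinated tracer, 185 kBq, by tail-vein injection. Sacrificed at 10 min. Whole brains were weighed and gamma counted, expressed as %ID/g.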

SMILES | Ki [3] [nM] | Ki [4] [nM] | further results
OC1C[C@@H]2CCCC[C@H]2CC1N1CCC(c2ccccc2I)CC1 (relative stereo) | 119 | 28.6 | Ki [1]: 20.5 nM; Ki [2]: 242 nM
OC1CCCCC1N1CCC(c2ccccc2)CC1 (configuration not stated) | 86.7 | – | –
OC1C[C@@H]2CCCC[C@H]2CC1N1CCC(c2ccccc2)CC1 (relative stereo) | 68.3 | – | Ki [2]: 74.1 nM
O[C@@H]1CCCCC1N1CCC(c2ccccc2[125I])CC1 (some centres not stated) | – | – | Kd [5]: 17.4 nM
OC1C[C@@H]2CCCC[C@H]2CC1N1CCC(c2ccccc2[125I])CC1 (relative stereo) | – | – | logP at 5 min [6]: 2.46; Kd [7]: 1.73 nM; Drug uptake (Brain): 0.45 % ID/g
OC1C[C@@H]2CCCC[C@H]2CC1N1CCC(c2ccccc2Br)CC1 (relative stereo) | 138 | 9.3 | Ki [1]: 13.8 nM; Ki [2]: 151 nM
O=C(CCCN1CCC(O)(c2ccc(Cl)cc2)CC1)c1ccc(F)cc1 [HALOPERIDOL] | 51.6 | – | –
O=C(c1ccc(F)cc1)C1CCN(CCn2c(=O)[nH]c3ccccc3c2=O)CC1 [KETANSERIN] | – | > 10000 | –
CC(C)=CCN1CC[C@]2(C)c3cc(O)ccc3C[C@H]1[C@H]2C [(+)-PENTAZOCINE] | – | > 10000 | –
NC[C@H](O)c1ccc(O)c(O)c1 [NOREPINEPHRINE] | – | > 10000 | –
Cc1ccccc1NC(=N)Nc1ccccc1C [DITOLYLGUANIDINE] | 31.7 | 1130 | –
O=C(CCCN1CCC2(CC1)C(=O)NCN2c1ccccc1)c1ccc(F)cc1 [SPIPERONE] | – | 1030 | –
